Reference: ChEMBL document CHEMBL1949545, “Synthesis and evaluation of malonate-based inhibitors of phosphosugar-metabolizing enzymes: class II fructose-1,6-bis-phosphate aldolases, type I phosphomannose isomerase, and phosphoglucose isomerase” (Bioorg Med Chem, 2012)
The source made the active and inactive calls. No cut-off for these calls is given here.

Assays:
[1] = test system: Yersinia pestis; test: Antimicrobial activity against Yersinia pestis at 1 mM; assay type: functional, organism-based
[2] = test system: Candida albicans; test: Antimicrobial activity against Candida albicans at 1 mM; assay type: functional, organism-based
Procedure, shortened: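 Growth inhibition was tested in cultivated microbial cultures at concentrations up to 1 mM.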

[3] = test system: Mycobacterium tuberculosis; test: Antimicrobial activity against Mycobacterium tuberculosis at 1 mM; assay type: functional, organism-based
[4] = Inhibition of Helicobacter pylori FBA-2
[5] = Inhibition of Yersinia pestis FBA-2
[6] = Inhibition of Mycobacterium tuberculosis FBA-2
[7] = Inhibition of Candida albicans FBA-2
[8] = target: T1, Fructose-bisphosphate aldolase A (Oryctolagus cuniculus, UniProt P00883); test: Inhibition of rabbit muscle FBA-1
T1 sequence (P00883 whole entry): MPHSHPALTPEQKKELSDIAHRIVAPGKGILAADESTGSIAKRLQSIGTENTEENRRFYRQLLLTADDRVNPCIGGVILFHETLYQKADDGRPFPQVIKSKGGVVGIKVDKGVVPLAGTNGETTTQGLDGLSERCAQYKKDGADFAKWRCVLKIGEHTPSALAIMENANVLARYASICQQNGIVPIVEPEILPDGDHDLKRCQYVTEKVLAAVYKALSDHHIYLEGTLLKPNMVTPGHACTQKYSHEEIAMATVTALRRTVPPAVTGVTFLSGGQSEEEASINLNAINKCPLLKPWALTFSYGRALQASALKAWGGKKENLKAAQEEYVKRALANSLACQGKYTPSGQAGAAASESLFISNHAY

[9] = Inhibition of Escherichia coli PMI
[10] = Inhibition of yeast PGI; set-up: species or system Saccharomyces cerevisiae

Structure (SMILES)	Activity [1]	Activity [2]	Activity [3]	Ki [4] [nM]	Ki [5] [µM]	Ki [6] [nM]	Ki [7] [µM]	Ki [8] [µM]	IC50 [9] [mM]	IC50 [10] [mM]	Ki [9] [µM]	Ki [10] [nM]
O=C(COP(=O)(O)O)N(O)CCCCOP(=O)(O)O	inactive	inactive	inactive	–	–	–	–	–	–	–	–	–
O=C(CO)N(O)CCCCOP(=O)(O)O	–	–	–	1200	0.08	175	0.76	> 1000	–	–	–	–
O=C(NO)[C@@H](O)[C@H](O)[C@H](O)CO	–	–	–	–	–	–	–	–	10	5.54	–	–
O=C(O)C(CC(=O)N(O)CCCCOP(=O)(O)O)C(=O)O	inactive	inactive	inactive	250000	1500	500000	2300	500	–	–	–	–
O=C(O)C(CCCCN(O)C(=O)COP(=O)(O)O)C(=O)O	inactive	inactive	inactive	40	0.008	4	0.05	257	–	–	–	–
O=C(NO)[C@@H](O)[C@H](O)[C@H](O)COP(=O)(O)O	–	–	–	–	–	–	–	–	–	–	0.08	230
NO.O=C(O)C(C[C@@H](O)[C@@H](O)[C@H](O)C(=O)NO)C(=O)O	–	–	–	–	–	–	–	–	–	2.29	162	–
